Experimental data: ChEMBL document CHEMBL1157034, “Synthesis of 1-benzyl-3-(5-hydroxymethyl-2-furyl)selenolo[3,2-c]pyrazole derivatives as new anticancer agents” (Eur J Med Chem, 2010)

Legend:
[1] = test system: CCRF-CEM; experiment: Antitumor activity against human CCRF-CEM cells after 48 hrs by MTT assay; format: functional
[2] = test system: OVCAR-5; experiment: Antitumor activity against human OVCAR5 cells after 48 hrs by MTT assay; format: functional; details: OVCAR-5, 48 h
[3] = test system: NCI-H226; experiment: Antitumor activity against human NCI-H226 cells after 48 hrs by MTT assay; format: functional, cell-based; details: NCI-H226, 48 h
Method in brief: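 Cells grown at 37 °C in humidified 5% CO2, seeded at 1×10^4 cells/well, and allowed to attach for 24 h. They were then exposed to a range of concentrations for 48 h, washed with PBS, and given 1 mg/ml MTT for 2 h. Formazan was dissolved in DMSO and read at 570 nm.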

[4] = Antitumor activity against human […] cells after 48 hrs by MTT assay; format: functional
[5] = Antitumor activity against human MCF7/ADR cells after 48 hrs by MTT assay; format: functional; details: NCI/ADR-RES
[6] = test system: MDA-MB-231; experiment: Antitumor activity against human MDA-MB-231 cells after 48 hrs by MTT assay; format: functional; details: MDA-MB-231, 48 h
[7] = test system: NCI-H460; experiment: Antitumor activity against human NCI-H460 cells after 48 hrs by MTT assay; format: functional; details: NCI-H460, 48 h
[8] = test system: PC-3; experiment: Antitumor activity against human PC3 cells after 48 hrs by MTT assay; format: functional; details: PC-3, 48 h
[9] = test system: SF-539; experiment: Antitumor activity against human SF539 cells after 48 hrs by MTT assay; format: functional; details: SF-539, 48 h
[10] = test system: SK-OV-3; experiment: Antitumor activity against human SKOV3 cells after 48 hrs by MTT assay; format: functional; details: SK-OV-3, 48 h
[11] = test system: MDA-MB-435; experiment: Antitumor activity against human MDA-MB-435 cells after 48 hrs by MTT assay; format: functional; details: MDA-MB-435, 48 h
[12] = test system: SR; experiment: Antitumor activity against human SR cells after 48 hrs by MTT assay; format: functional
[13] = test system: A549; experiment: Antitumor activity against human A549 cells after 48 hrs by MTT assay; format: functional; details: A549, 48 h
[14] = test system: NCI/ADR-RES; experiment: Antitumor activity against human NCI/ADR-RES cells after 48 hrs by MTT assay; format: functional
[15] = test system: COLO 205; experiment: Antitumor activity against human COLO205 cells after 48 hrs by MTT assay; format: functional; details: COLO 205, 48 h
[16] = test system: CAKI-1; experiment: Antitumor activity against human Caki1 cells after 48 hrs by MTT assay; format: functional; details: CAKI-1, 48 h
[17] = test system: SW-620; experiment: Antitumor activity against human SW620 cells after 48 hrs by MTT assay; format: functional; details: SW-620, 48 h
[18] = test system: NCI-H23; experiment: Antitumor activity against human NCI-H23 cells after 48 hrs by MTT assay; format: functional; details: NCI-H23, 48 h
[19] = test system: OVCAR-4; experiment: Antitumor activity against human OVCAR4 cells after 48 hrs by MTT assay; format: functional; details: OVCAR-4, 48 h
[20] = test system: K562; experiment: Antitumor activity against human K562 cells after 48 hrs by MTT assay; format: functional; details: K562, 48 h
[21] = test system: HCT-15; experiment: Antitumor activity against human HCT15 cells after 48 hrs by MTT assay; format: functional; details: HCT-15, 48 h
[22] = test system: BT-549; experiment: Antitumor activity against human BT549 cells after 48 hrs by MTT assay; format: functional; details: BT-549, 48 h
[23] = test system: ACHN; experiment: Antitumor activity against human ACHN cells after 48 hrs by MTT assay; format: functional, cell-based
[24] = test system: Malme-3M; experiment: Antitumor activity against human MALME-3M cells after 48 hrs by MTT assay; format: functional
[25] = test system: OVCAR-3; experiment: Antitumor activity against human OVCAR-3 cells after 48 hrs by MTT assay; format: functional; details: OVCAR-3, 48 h
[26] = read-out: pLC50 (the source's name) (converted)

OCc1ccc(-c2nn(Cc3ccccc3)c3cc[se]c23)o1
GI50 [1]: 24.5 µM
CC50 [1, 26]: > 100 µM
TGI ([1]; read-out: pTGI): > 100 µM
GI50 ([2]; read-out: pGI50 (converted)): 7.41 µM
CC50 [2, 26]: > 100 µM
TGI ([2]; read-out: pTGI): > 100 µM
GI50 [3]: 0.316 µM
TGI ([3]; read-out: pTGI (converted)): 0.977 µM
GI50 [4]: 22.4 µM
CC50 [4, 26]: > 100 µM
TGI ([4]; read-out: pTGI): > 100 µM
CC50 [5, 26]: > 100 µM
TGI ([5]; read-out: pTGI): > 100 µM
GI50 [6]: 36.3 µM
CC50 [6, 26]: > 100 µM
TGI ([6]; read-out: pTGI): > 100 µM
GI50 [7]: 28.2 µM
CC50 [7, 26]: > 100 µM
TGI ([7]; read-out: pTGI): > 100 µM
GI50 ([8]; read-out: pGI50 (converted)): 27.5 µM
CC50 [8, 26]: > 100 µM
TGI ([8]; read-out: pTGI): > 100 µM
GI50 [9]: 27.5 µM
CC50 [9, 26]: > 100 µM
TGI ([9]; read-out: pTGI): > 100 µM
GI50 ([10]; read-out: pGI50 (converted)): 46.8 µM
CC50 [10, 26]: > 100 µM
TGI ([10]; read-out: pTGI): > 100 µM
GI50 [11]: 23.4 µM
CC50 [11, 26]: > 100 µM
TGI ([11]; read-out: pTGI (converted)): 75.9 µM
GI50 [12]: 21.9 µM
CC50 [12, 26]: > 100 µM
TGI ([12]; read-out: pTGI (converted)): 63.1 µM
GI50 [13]: 36.3 µM
CC50 [13, 26]: > 100 µM
TGI ([13]; read-out: pTGI): > 100 µM
GI50 ([14]; read-out: pGI50 (converted)): 25.7 µM
CC50 [14, 26]: > 100 µM
TGI ([14]; read-out: pTGI): > 100 µM
GI50 [15]: 29.5 µM
CC50 [15, 26]: > 100 µM
TGI ([15]; read-out: pTGI): > 100 µM
CC50 [16, 26]: > 100 µM
TGI ([16]; read-out: pTGI): > 100 µM
GI50 [17]: 35.5 µM
CC50 [17, 26]: > 100 µM
TGI ([17]; read-out: pTGI): > 100 µM
GI50 [18]: 42.7 µM
CC50 [18, 26]: > 100 µM
TGI ([18]; read-out: pTGI): > 100 µM
GI50 [19]: 26.3 µM
CC50 [19, 26]: > 100 µM
TGI ([19]; read-out: pTGI): > 100 µM
GI50 [20]: 25.1 µM
CC50 [20, 26]: > 100 µM
TGI ([20]; read-out: pTGI): > 100 µM
GI50 [21]: 30.2 µM
CC50 [21, 26]: > 100 µM
TGI ([21]; read-out: pTGI): > 100 µM
GI50 [22]: 25.1 µM
CC50 [22, 26]: > 100 µM
TGI ([22]; read-out: pTGI (converted)): 95.5 µM
GI50 ([23]; read-out: pGI50 (converted)): 25.7 µM
LC50 ([23]; read-out: pLC50 (converted)): > 100 µM
TGI ([23]; read-out: pTGI): < 100 µM
GI50 [24]: 25.7 µM
CC50 [24, 26]: > 100 µM
TGI ([24]; read-out: pTGI): > 100 µM
GI50 [25]: 13.2 µM
CC50 [25, 26]: > 100 µM
TGI ([25]; read-out: pTGI (converted)): 79.4 µM
